# Bioassay records (PubChem)
# LEDGF integ inh – blocks HIV-1 LEDGF/p75-dependent DNA integration; TR-FRET IN-LEDGF/p75 DNA integration, Eu/Cy5; inhibition, % at 3.7 µM; 370,000 compounds, 0.64% hits;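 active = inhibition above the screen-wide mean plus 3 SD, cut at about 13% in these data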;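 note: signal is the Cy5 over europium emission ratio at 671 and 618 nm; 0% = plate median of compound wells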
# HTRA1 inh – HTRA1 (human) protease inhibition. Q92743. recombinant HTRA1, FP-rhodamine activity-based probe, fluorescence polarization. inhibition, % at 5.96 µM. 340,000 compounds, 0.5% hits. AID 504803; in the data active = inhibition above about 36%;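 note: 0% = enzyme with DMSO and 100% = wells lacking enzyme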
# TDP2 inh – blocks human TDP2 phosphodiesterase activity. recombinant TDP2, T5PNP hydrolysis, p-nitrophenol absorbance 415 nm. inhibition, % at 12.8 µM. 370,000 compounds, 0.34% hits. AID 720702;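 active = inhibition above the mean of all tested compounds plus 3 SD, set per campaign, cut at about 25% in these data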;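 note: 0% = DMSO with enzyme and 100% = buffer with substrate but no TDP2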
#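 Test system: Human TDP2 enzyme | Reagent: 5 mM T5PNP | Compound dosing: 12.8 µM single point, 1% DMSO | Incubation: Enzyme reaction with compound for 2 h at 37 °C | Technique: p-Nitrophenol epi absorbance | Read-out: % inhibition relative to enzyme-containing and enzyme-free wells | Benchmarks: High control without enzyme, low control DMSO plus TDP2 | Replicates: Singlicate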
# ABHD4 inh – inhibits mouse alpha/beta hydrolase domain 4 | Q8VD66 | purified mABHD4, FP-Rh probe fluorescence polarization | inhibition, % at 8.92 µM | 370,000 compounds, 0.54% hits | AID 720543;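 active = inhibition exceeding the mean over every tested compound plus 3 SD, cut at about 30% in these data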;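 note: 0% = plate median of compound wells and 100% = S159A mutant with DMSO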
#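 Assay system: mouse ABHD4 enzyme, wild type / Also added: fluorescent activity-based probe FP-Rh / Doses: single nominal dose of 8.92 µM, 0.89% DMSO final / Timing: 45 min compound pre-incubation plus 60 min probe step, 25 °C / Signal: FP readout, ex 525 nm / em 598 nm / Control set: S159A mutant/DMSO as 100%, compound-well median as 0%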
# TCR-CD3 inh – human TCR-CD3 binding inhibition; TAMRA-labeled TCR probe fluorescence, biochemical; inhibition, % at 9.4 µM; 360,000 compounds, 0.37% hits; AID 651800; in the data active = inhibition above about 19%;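 note: recombinant mutant TCR 2C K166C tagged with TAMRA read by polarization; 0% = receptor in buffer alone and 100% = receptor with positive control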
# SIAE inh – blocks human sialic acid acetylesterase; SIAE FP-Rh probe binding, fluorescence polarization; inhibition, % at 9.66 µM; 370,000 compounds, 0.69% hits; AID 1053197;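 active = inhibition above a cutoff: mean of compounds within the control limits plus 3 SD of those, cut at about 17% in these data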;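 note: 0% = plate median of compound wells and 100% = probe without SIAE protein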
# Target sequence (Q9HAT2 whole entry, looked up): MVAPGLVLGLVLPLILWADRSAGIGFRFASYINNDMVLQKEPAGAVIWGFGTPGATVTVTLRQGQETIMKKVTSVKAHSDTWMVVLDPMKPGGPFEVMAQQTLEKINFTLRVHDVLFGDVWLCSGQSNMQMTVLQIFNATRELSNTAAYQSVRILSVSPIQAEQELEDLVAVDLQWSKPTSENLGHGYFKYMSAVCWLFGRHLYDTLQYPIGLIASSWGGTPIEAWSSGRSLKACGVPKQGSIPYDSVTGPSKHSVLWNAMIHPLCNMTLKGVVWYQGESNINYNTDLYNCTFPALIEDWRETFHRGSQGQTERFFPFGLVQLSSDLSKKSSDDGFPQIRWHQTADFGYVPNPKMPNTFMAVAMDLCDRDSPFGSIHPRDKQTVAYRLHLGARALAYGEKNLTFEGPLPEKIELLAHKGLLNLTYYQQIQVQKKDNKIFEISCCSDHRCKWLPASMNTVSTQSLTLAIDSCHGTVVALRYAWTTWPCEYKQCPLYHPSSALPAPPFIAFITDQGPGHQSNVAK
# mABHD4 conf – confirmation of mouse ABHD4 inhibitors; shares compounds with ABHD4 inh; purified mABHD4, FP-Rh probe fluorescence polarization; inhibition, % at 8.92 µM; 1,800 compounds, 55% hits;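 active = mean inhibition across replicates above the hit cutoff set in the primary screen, cut at about 30% in these data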;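 note: 0% = wild-type ABHD4 with DMSO and 100% = catalytically dead S159A mutant with DMSO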
# TDP2 inh conf – confirmation of human TDP2 inhibitors. 1,100 compounds, 22% hits. shares compounds with TDP2 inh. recombinant human TDP2, absorbance read-out. inhibition, % at 12.8 µM. AID 743263; in the data active = inhibition above about 25%;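 note: 0% = vehicle with enzyme and 100% = no enzyme buffer only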
# IN multimer act – counter-screen for LEDGF/p75 integration inhibitors: HIV-1 integrase multimerization activators; activation, % at 7.7 µM; 2,000 compounds, 17% hits; shares compounds with LEDGF integ inh; TR-FRET HIV-1 integrase multimerization, biochemical; in the data active = activation above about 8.9%
# TRFRET interf – optically interferes with TR-FRET readout in LEDGF counter-screen | AID 1053135 | 2,000 tested, under 10 active | inhibition, % at 7.7 µM | shares compounds with LEDGF integ inh | TR-FRET optical interference counterscreen, HIV-1 IN multimerization;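 active = inhibition above the mean over all tested compounds plus 3 SD, which no compound reached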;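 note: 0% = integrase with antibodies and DMSO and 100% = antibodies without integrase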
# LEDGF integ conf – confirmation of HIV-1 LEDGF/p75-dependent integration inhibitors; shares compounds with LEDGF integ inh; TR-FRET LEDGF/p75-dependent HIV-1 integration, biochemical; inhibition, % at 3.7 µM; 2,000 compounds, 36% hits; in the data active = inhibition above about 14%
# * marks the source's active call; other numbers are inactive results; nt = no result shown. The list is not random: actives were taken first. Their share in the collection is about 2.2%.
SMILES,LEDGF integ inh,HTRA1 inh,TDP2 inh,ABHD4 inh,TCR-CD3 inh,SIAE inh,mABHD4 conf,IN multimer act,TRFRET interf,LEDGF integ conf,others
O=C(NNC(=O)c1cc2ccccc2cc1O)Nc1ccccc1F,0,22,-2,18,13,5,nt,nt,nt,nt,
O=[N+]([O-])c1ccc(O)c2ncccc12,2,32,-6,26,-3,9,nt,nt,nt,nt,
CCC[C@H]1[C@H](N)CC[C@@]23CCCN2C(=O)CCC[C@@H]13,4,nt,-8,-5,nt,3,nt,nt,nt,nt,
NS(=O)(=O)c1ccc(NC2=CC(=O)C(=O)c3ccccc32)cc1,32*,14,61*,31*,-5,5,9,6,-23,62*,TDP2 inh conf=63*
COc1ccccc1Cc1c(-c2ccccc2)nc2ccc(C)cn12,-1,nt,2,-5,-4,3,nt,nt,nt,nt,
COc1ccc(NC(=S)Nc2ccc3nsnc3c2)cc1,52*,24,76*,4,4,9,nt,16*,-56,74*,TDP2 inh conf=80*
Cc1ccc2cc(CN(Cc3ccc4c(c3)OCO4)Cc3nnnn3Cc3ccco3)c(=O)[nH]c2c1,4,-35,-4,-2,2,-9,nt,nt,nt,nt,
CCOc1cc(CNc2ccc(S(N)(=O)=O)cc2)cc(Cl)c1OC,3,5,-1,-2,0,7,nt,nt,nt,nt,
O=C1SC(SCc2ccccc2)=N/C1=C\c1ccco1,26*,-5,14,30*,9,7,4,0,0,1,
CCCc1cc(=O)[nH]c(SCC(=O)NC2CCCCC2)n1,3,7,-10,93*,6,2,-3,nt,nt,nt,
CCCCCCn1ccc(=N)cc1,-2,-2,-1,-3,3,8,nt,nt,nt,nt,
COc1ccc2[nH]c3c(NCCN4CCCCC4)ncnc3c2c1,nt,1,nt,nt,nt,nt,nt,nt,nt,nt,
COc1ccc(CCNC(=O)C2CC=CCC2C(=O)O)cc1 (configuration not stated),-6,5,-10,4,2,-1,nt,nt,nt,nt,
O=C1C(=Cc2ccco2)C(=O)c2ccccc21,14*,25,-1,35*,3,3,28,-2,9,11,
CC(=O)N1CCN(c2ccc(NCc3ccc(F)cc3)cc2)CC1,8,16,4,20,3,5,nt,nt,nt,nt,
O=C(C=Cc1ccco1)c1ccco1,73*,9,-8,32*,1,3,12,2,-8,7,
C[C@H](CO)N1C[C@H](C)[C@H](CN(C)C(=O)Nc2cccc(F)c2)OCc2cnnn2CCCC1=O,-2,nt,7,7,1,4,nt,nt,nt,nt,
C=CCn1c(NC(=O)c2ccccc2Cl)c(C#N)c2nc3ccccc3nc21,30*,-1,79*,-7,10,-1,nt,-3,11,72*,TDP2 inh conf=45*
COc1ccc(/C=N/Nc2nncn2N)cc1Br,70*,7,75*,3,2,3,nt,0,-1,-6,TDP2 inh conf=8
O=C(O)C1Nc2c(O)cccc2C2C=CCC12 (configuration not stated),70*,50*,20,44*,72*,64*,47*,8.9*,-30,77*,
CN(C)/C=C/c1oc2ccc(O)cc2c1[N+](=O)[O-],18*,4,7,32*,1,-2,5,19*,-96,7,
COc1ccccc1NC(=S)NCc1cccnc1,0,3,-6,-4,-1,-2,nt,nt,nt,nt,
COc1ccc(OC)c(C2C(C#N)=C(N)Oc3cc(C)[nH]c(=O)c32)c1 (configuration not stated),-1,4,-3,5,-2,-1,nt,nt,nt,nt,
N#CC1=C(N)C(C#N)(C#N)[C@H](c2ccoc2)[C@H]2CN(Cc3ccccc3)CC=C12,19*,33,40*,31*,9,8,5,2,-7,3,TDP2 inh conf=-2
COCc1cc(N2CCN(C(=O)OC(C)(C)C)C[C@@H]2C)ccc1N1CC[C@H](O)C1,17*,nt,2,35*,6,9,14,4,-18,2,
SMILES,LEDGF integ inh,HTRA1 inh,TDP2 inh,ABHD4 inh,TCR-CD3 inh,SIAE inh,mABHD4 conf,IN multimer act,TRFRET interf,LEDGF integ conf,others
Cc1coc2c1c(C)cc1oc(=O)c(CC(=O)NCC(=O)NCC(=O)O)c(C)c12,0,1,1,0,7,4,nt,nt,nt,nt,
O=C(NCCc1ccccc1F)c1ccc(Sc2ccccc2Cl)c([N+](=O)[O-])c1,2,nt,9,-9,nt,-3,nt,nt,nt,nt,
c1cc2c(cc1CNc1ccc(N3CCOCC3)cc1)OCO2,16*,30,16,30*,0,12,-15,5,-24,-16,
O=C(O)c1ccc(NC2=C/C(=N/S(=O)(=O)c3ccccc3)c3ccccc3C2=O)cc1,49*,34,72*,48*,8,9,66*,7,-23,72*,TDP2 inh conf=77*
O=C1/C(=C/C=C/c2ccco2)SC(=S)N1c1ccc(O)cc1,76*,23,26*,37*,10,9,-42,19*,-67,73*,TDP2 inh conf=14
Cc1ccc(NC(=O)CSc2nnc(-c3ccco3)c(-c3ccco3)n2)cc1,25*,31,20,41*,8,6,36*,2,-12,28*,
Cc1ccc(/C=C2\SC(=S)N(C3CCS(=O)(=O)C3)C2=O)o1 (configuration not stated),24*,14,-3,34*,0,5,-7,1,-7,6,
Nn1c(SCC(=O)Nc2ccccc2-c2ccccc2)nnc1-c1cc(-c2ccccc2)n[nH]1,-3,nt,-2,-2,nt,-6,nt,nt,nt,nt,
CCCN(CC1CC1)c1c2c(nc3ncnn13)CCCC2,0,nt,-2,7,nt,4,nt,nt,nt,nt,
N#C/C(=C\c1c[nH]c2ccccc12)C(N)=O,-2,3,-2,2,9,-6,nt,nt,nt,nt,
Nc1ccc(Br)c2cccnc12,54*,20,47*,40*,6,4,16,1,-4,53*,TDP2 inh conf=41*
Cc1ccc2nc(-c3ccccc3)cn2c1,3,0,-13,-3,5,0,nt,nt,nt,nt,
